Reference: ChEMBL document CHEMBL1155362, “Synthesis, characterization and derivatization of some novel types of mono- and bis-imidazolidineiminothiones and imidazolidineiminodithiones with antitumor, antiviral, antibacterial and antifungal activities--part I” (Eur J Med Chem, 2009)
≈ marks a conversion by molar mass, not a printed value.

How the values were obtained:
Staphylococcus aureus [1] = assay: Antibacterial activity against Staphylococcus aureus NCTC 7447 at 5 mg/ml by agar disk diffusion assay; type: functional; details: read-out: DIZ
Hepatovirus A = assay: Antiviral activity against HAV infected african green monkey Vero cells at 10^-2 dilution of 5 mg/ml by plaque formation assay; type: functional
Method in brief: (§1)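 Compound dilutions prepared from a 5 mg/mL DMSO stock, using the maximum non-toxic dilution for Vero cells over 3 days; 0.1 mL virus (10³) mixed with 0.1 mL compound for 1 h at room temperature; mixture inoculated onto washed Vero monolayers in 12-well plates and adsorbed at 37 °C; 2× MEM/agarose overlay applied; read-out % reduction in plaque count versus untreated virus control.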

Bacillus subtilis [2] = assay: Antibacterial activity against Bacillus subtilis NCTC 1040 at 5 mg/ml by agar disk diffusion assay; type: functional; details: read-out: DIZ
Human alphaherpesvirus 1 = assay: Antiviral activity against HSV1 infected african green monkey Vero cells at 10^-2 dilution of 5 mg/ml by plaque formation assay; type: functional; method in brief: as §1
Coxsackievirus B4 = assay: Antiviral activity against Coxsackievirus B4 infected african green monkey Vero cells at 10^-2 dilution of 5 mg/ml by plaque formation assay; type: functional; method in brief: as §1
Candida albicans [3] = assay: Antifungal activity against Candida albicans IMRU 3669 at 5 mg/ml by agar disk diffusion assay; type: functional; details: Candida albicans, IMRU 3669; read-out: DIZ
Method in brief: (§2)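 Fungi maintained on Czapek's Dox agar; agar well diffusion with 1 cm wells and […] of each concentration (1, 2.5, 5 mg/mL) in DMF; inhibition zone diameter measured.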

Salmonella typhi [4] = assay: Antibacterial activity against Salmonella typhi NCIMB 9331 at 5 mg/ml by agar disk diffusion assay; type: functional, Salmonella enterica subsp. enterica serovar Typhi; details: Salmonella enterica, read-out: DIZ
Escherichia coli = assay: Antibacterial activity against Escherichia coli NCTC 10416 at 5 mg/ml by agar disk diffusion assay; type: functional; details: read-out: DIZ
Bacillus subtilis [5] = assay: Antibacterial activity against Bacillus subtilis NCIB 3610 at 5 mg/ml by agar disk diffusion assay; type: functional; details: Bacillus subtilis, NCIB 3610; read-out: DIZ
Bacillus subtilis [6] = assay: Antibacterial activity against Bacillus subtilis NCIB 3610 at 2.5 mg/ml by agar disk diffusion assay; type: functional; details: Bacillus subtilis, NCIB 3610; read-out: DIZ
Bacillus subtilis [7] = assay: Antibacterial activity against Bacillus subtilis NCIB 3610 at 1 mg/ml by agar disk diffusion assay; type: functional; details: Bacillus subtilis, NCIB 3610; read-out: DIZ
Bacillus subtilis [8] = assay: Antimicrobial activity against Bacillus subtilis NCTC 1040 by macrotube dilution assay; type: functional
Pseudomonas aeruginosa [9] = assay: Antibacterial activity against Pseudomonas aeruginosa NCIB 9016 at 1 mg/ml by agar disk diffusion assay; type: functional; details: Pseudomonas aeruginosa, NCIB 9016; read-out: DIZ
Candida albicans [10] = assay: Antifungal activity against Candida albicans IMRU 3669 at 2.5 mg/ml by agar disk diffusion assay; type: functional; details: read-out: DIZ; method in brief: as §2
Pseudomonas aeruginosa [11] = assay: Antibacterial activity against Pseudomonas aeruginosa NCIB 9016 at 5 mg/ml by agar disk diffusion assay; type: functional; details: Pseudomonas aeruginosa, NCIB 9016; read-out: DIZ
Aspergillus niger [12] = assay: Antifungal activity against Aspergillus niger Ferm-BAM C-21 by macrotube dilution assay; type: functional
Method in brief: (§3)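 Macrotube twofold dilution per NCCLS/CLSI guidelines for fungi; 2 mg compound in 2.0 mL DMF, serially diluted across 14 tubes of Czapek's Dox medium, with a control tube; inoculum added to halve the concentration; 30 °C for 72 h; MIC is the lowest concentration without visible growth.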

Aspergillus niger [13] = assay: Antifungal activity against Aspergillus niger Ferm-BAM C-21 at 1 mg/ml by agar disk diffusion assay; type: functional; details: read-out: DIZ; method in brief: as §2
Aspergillus niger [14] = assay: Antifungal activity against Aspergillus niger Ferm-BAM C-21 at 5 mg/ml by agar disk diffusion assay; type: functional; details: read-out: DIZ; method in brief: as §2
Salmonella typhi [15] = assay: Antimicrobial activity against Salmonella typhi NCIMB 9331 by macrotube dilution assay; type: functional, Salmonella enterica subsp. enterica serovar Typhi; details: Salmonella enterica
Aspergillus niger [16] = assay: Antifungal activity against Aspergillus niger Ferm-BAM C-21 at 2.5 mg/ml by agar disk diffusion assay; type: functional; details: read-out: DIZ; method in brief: as §2
Candida albicans [17] = assay: Antifungal activity against Candida albicans IMRU 3669 by macrotube dilution assay; type: functional; method in brief: as §3
Candida albicans [18] = assay: Antifungal activity against Candida albicans IMRU 3669 at 1 mg/ml by agar disk diffusion assay; type: functional; details: read-out: DIZ; method in brief: as §2
Klebsiella pneumoniae = assay: Antimicrobial activity against Klebsiella pneumoniae NCIMB 9111 by macrotube dilution assay; type: functional
Staphylococcus aureus [19] = assay: Antimicrobial activity against Staphylococcus aureus NCTC 7447 by macrotube dilution assay; type: functional
Pseudomonas aeruginosa [20] = assay: Antibacterial activity against Pseudomonas aeruginosa NCIB 9016 at 2.5 mg/ml by agar disk diffusion assay; type: functional; details: Pseudomonas aeruginosa, NCIB 9016; read-out: DIZ

## CCOc1ccc(N2C(=O)N(c3ccc4c(c3)Cc3ccccc3-4)C(=O)C2=S)cc1
Staphylococcus aureus [1]
  zone of inhibition at 5000 µg/mL: 15.5 mm
Hepatovirus A
  Activity: 50%
Bacillus subtilis [2]
  zone of inhibition at 5000 µg/mL: 17 mm
Human alphaherpesvirus 1
  Activity: 50%
Coxsackievirus B4
  Activity: 60%
Candida albicans [3]
  zone of inhibition at 5000 µg/mL: 14.5 mm
Salmonella typhi [4]
  zone of inhibition at 5000 µg/mL: 17.5 mm
Escherichia coli
  zone of inhibition at 5000 µg/mL: 19 mm

## N=C1C(=S)N(c2ccc(I)cc2)C(=S)N1c1ccc(I)cc1
Bacillus subtilis [5]
  zone of inhibition at 5000 µg/mL: 24 mm
Bacillus subtilis [6]
  zone of inhibition at 2500 µg/mL: 21 mm
Bacillus subtilis [7]
  zone of inhibition at 1000 µg/mL: 19 mm
Bacillus subtilis [8]
  MIC: 3.9 µg/mL (≈ 7.1 µM)
Pseudomonas aeruginosa [9]
  zone of inhibition at 1000 µg/mL: 15 mm
Candida albicans [10]
  zone of inhibition at 2500 µg/mL: 20 mm
Pseudomonas aeruginosa [11]
  zone of inhibition at 5000 µg/mL: 20 mm
Aspergillus niger [12]
  MIC: 0.49 µg/mL (≈ 0.892 µM)
Aspergillus niger [13]
  zone of inhibition at 1000 µg/mL: 12 mm
Aspergillus niger [14]
  zone of inhibition at 5000 µg/mL: 17 mm
Salmonella typhi [15]
  MIC: 1.95 µg/mL (≈ 3.55 µM)
Aspergillus niger [16]
  zone of inhibition at 2500 µg/mL: 15 mm
Candida albicans [17]
  MIC: 1.95 µg/mL (≈ 3.55 µM)
Candida albicans [18]
  zone of inhibition at 1000 µg/mL: 19 mm
Candida albicans [3]
  zone of inhibition at 5000 µg/mL: 21 mm
Klebsiella pneumoniae
  MIC: 7.8 µg/mL (≈ 14.2 µM)
Staphylococcus aureus [19]
  MIC: 15.6 µg/mL (≈ 28.4 µM)
Pseudomonas aeruginosa [20]
  zone of inhibition at 2500 µg/mL: 17 mm
